# An excerpt weighted towards active compounds, which were near 1.8% of everything screened.
# M4 ag = CHRM4 agonism in calcium assay. 360,000 compounds, 0.14% hits. CHO-K1 hM4/Gqi5, Fluo-8 calcium fluorescence; vehicle 0%, full acetylcholine response 100%. activation, % at 3 µM;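 active = activation above the run mean over all test wells plus 3 SD, cut at about 32% in these data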;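 also: peak over basal fluorescence ratio per well then scaled between controls; 0% = DMSO wells and 100% = acetylcholine at EC100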
# M5 ag = agonists of human muscarinic M5 receptor (CHRM5) | CHO-K1 hM5 cells, Fluo-8 calcium fluorescence; 0% DMSO wells, 100% maximal acetylcholine response | activation, % at 3 µM | 360,000 compounds, 0.19% hits | AID 624037;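 active = activation above the run's mean over test compounds plus 3 SD, cut at about 23% in these data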;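 also: signal is peak over basal fluorescence ratio across the kinetic read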
# Target sequence (P08912 whole entry, looked up): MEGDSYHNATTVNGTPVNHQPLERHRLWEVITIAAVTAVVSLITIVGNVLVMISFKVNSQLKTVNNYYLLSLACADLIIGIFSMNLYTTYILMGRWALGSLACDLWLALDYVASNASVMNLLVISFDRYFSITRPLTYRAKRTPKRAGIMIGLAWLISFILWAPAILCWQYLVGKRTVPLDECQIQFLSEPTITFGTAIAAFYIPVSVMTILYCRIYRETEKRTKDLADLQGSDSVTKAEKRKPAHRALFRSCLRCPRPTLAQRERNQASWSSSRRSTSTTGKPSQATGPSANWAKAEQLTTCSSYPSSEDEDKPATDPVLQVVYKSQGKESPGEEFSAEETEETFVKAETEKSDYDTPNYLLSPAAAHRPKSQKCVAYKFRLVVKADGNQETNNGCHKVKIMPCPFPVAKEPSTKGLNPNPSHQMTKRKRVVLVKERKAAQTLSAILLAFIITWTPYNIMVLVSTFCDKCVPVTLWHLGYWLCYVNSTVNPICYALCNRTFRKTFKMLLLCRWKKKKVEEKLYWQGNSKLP
# M4 PAM = CHRM4 positive allosteric modulation. P08173. 360,000 compounds, 0.4% hits. CHO-K1 hM4/Gqi5, Fluo-8 calcium fluorescence, ACh EC20; 0% = ACh EC20, 100% = maximal ACh. activation, % at 3 µM. AID 624126;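 active = activation above its plate's cutoff, the mean activation of sample wells plus 3 SD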
# CHRM5 PAM = potentiates acetylcholine response at human M5 receptor; P08912; CHO-K1 hM5, Fluo-8 calcium, ACh EC20 PAM; 0% = ACh EC20, 100% = ACh EC100; activation, % at 3 µM; 360,000 compounds, 0.3% hits; AID 624038;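 active = activation above the run cutoff, the mean activation of all test compounds plus 3 SD, cut at about 18% in these data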
#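 Assay system: CHO-K1 hM5 cells / Incubation: Fluo-8 loading 80 min at 37 °C plus 30 min room temperature / Technique: Fluo-8 calcium dye fluorescence, kinetic read / Repeats: single replicate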
# CHRM4 antagonist = blocks acetylcholine activation of human M4 receptor | CHO-hM4 cells, ACh EC80, Fluo-8 calcium fluorescence | inhibition, % at 3 µM | 360,000 compounds, 0.73% hits | AID 624125;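 active = inhibition above its plate's cutoff, the mean inhibition of sample wells plus 3 SD, cut at about 27% in these data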;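 also: 0% = acetylcholine EC80 with DMSO and 100% = DMSO without agonist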
# M5 antag = blocks acetylcholine activation of human M5 receptor | 360,000 compounds, 0.59% hits | CHO-hM5 cells, Fluo-8 calcium fluorescence, ACh EC80 | P08912 | inhibition, % at 3 µM | AID 624040;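 active = inhibition above a per-plate cutoff, the mean of that plate's test compounds plus 3 SD, cut at about 27% in these data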;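 also: 0% = acetylcholine EC80 with DMSO and 100% = DMSO without agonist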
# The depositor's hits bear a star; ! = not active in a repeat.
SMILES,M4 ag,M5 ag,M4 PAM,CHRM5 PAM,CHRM4 antagonist,M5 antag
COc1ccc(CC(=O)Nc2cccc(S(=O)(=O)N3CCCCCC3)c2)cc1OC,14,9,-11,-19,11,32*
Cc1cccc(-c2noc(-c3csc([C@@H]4C[C@H](O)[C@@H](CO)O4)n3)n2)c1,7,1,8,-10,-15,29*
c1ccc(-c2nnc(-c3ccccc3)nn2)cc1,0,5,0,6,-11,-4
Cc1c(Cl)cccc1NC(=O)CNc1cccc(C(F)(F)F)c1,3,-1,-2,-3,-16,-6
O=C(OCc1ccccc1)/C(=C/c1ccc(Cl)cc1)NC(=O)c1ccccc1Cl,1,2,21,5,9,16
COc1ccc(C(=O)Nc2cc(Cl)ccc2C(=O)O)cc1,0,4,9,20*,-1,2
COc1ccc(NC(=O)c2[nH]ncc2[N+](=O)[O-])cc1,0,0,1,18*,-1,-9
O=[N+]([O-])c1ccc(CN2CCC(Cc3ccccc3)CC2)cc1,-2,-8,-14,-8,8,5
O=C(N/C(=C/c1cccnc1)C(=O)N1CCOCC1)c1ccccc1,1,-3,21*,2,-8,5
CC1(C(=O)OCC(=O)Nc2ccc(C(N)=O)cc2)CC1(Cl)Cl (stereo unspecified),0,-2,8,8,-12,1
CN(Cc1cccnc1)C(=O)Cc1ccc(NS(=O)(=O)c2cccc(C(F)(F)F)c2)cc1,5,-2,-1,-2,11,14
Nc1c(N(CCC2=CCCCC2)C(=O)c2ccc([N+](=O)[O-])o2)c(=O)[nH]c(=O)n1Cc1ccccc1,2,-1,6,-9,-16,16
CCOC(=O)c1c(S(=O)(=O)NC2CCN(C(=O)OCC)CC2)c(C)n(C)c1C,2,-1,6,5,-6,-2
O=C(C[n+]1cc(-c2ccccc2)n2c1CCC2)c1cccs1,0,-9,-5,8,2,8
Cc1c(CNC(=O)C2CCC(=O)N(CCc3ccccc3)C2)cnn1C (stereo unspecified),0,-3,21*,2,-3,12
CCCCNC(=O)C(NC(=O)c1ccccc1)C(=O)c1ccccc1 (stereo unspecified),2,0,6,5,-5,-3
O=C(NCCCN1CCN(Cc2ccccc2)CC1)c1nnc(Cc2c(F)cccc2Cl)o1,0,-8,-21,5,13,-7
O=C(CN1CCN(c2ccccc2O)CC1)NCCCc1ccccc1,2,-2,6,-1,-6,7
CCN(CC)c1ccc(/C=C(\C#N)C(=O)c2ccc(Br)cc2)cc1,58*,108*,-10,-18,51*,70*
CCCCNc1ccc2c3c(cccc13)C(=O)N(CCCC)C2=O,267*,591*,-39,-21,81*,97*
CCOc1c(Br)cc(C(N)=O)cc1OCc1ccccc1,-2,-6,0,-1,5,1
CCCN1CN(Cc2ccccc2)CC2=C1CC(C)(C)CC2=O,1,-2,6,7,0,-16
CN1CCN(CC#CC(C)(O)C2CC3C=CC2C3)CC1 (stereo unspecified),0,-8,1,-3,5,-1
Cc1c(CC(=O)N2CCC(C(N)=O)CC2)c(=O)oc2cc3c(cc12)CCC1(CCCCC1)O3,6,-3,-12,-11,3,8
C[C@@]1([C@@H](NC(=O)c2cccs2)c2ccc(-c3ccccc3)cc2)C[C@H]1C1CCCCC1,2,-1,1,3,1,12
SMILES,M4 ag,M5 ag,M4 PAM,CHRM5 PAM,CHRM4 antagonist,M5 antag
CCN(c1ccccc1)S(=O)(=O)c1cccc(C(=O)N(C)CC(=O)Nc2ccc(F)c(F)c2F)c1,11,2,0,-9,-4,7
C=C1C(=O)[C@]23C[C@H]1CCC2[C@@]1(C)C(C[C@@H]3O)[C@](C)(C(=O)OC)CC[C@@H]1OC(C)=O (stereo partly specified),16,11,-15,-5,58*,17
O=C(COc1ccc(C(=O)c2ccccc2)cc1)Nc1cccnc1,20,8,-6,-15,17,31*
CCOC(=O)c1cc2c(nc1N)CC(C)(CC)OC2 (stereo unspecified),1,2,17*,-4,0,2
COc1cc(C=O)ccc1OCCCOc1ccccc1C(=O)O,0,1,32*,6,10,-12
CCCCNC(=O)COCc1cc(-c2ccc3c(c2)OCO3)on1,6,-1,15*,-6,-5,8
Cc1ccccc1-c1noc(N)c1C#N,1,-2,43*,25*,-9,-8
CCCCOc1cc(NCc2ccccc2)c2ncn(C(C)C)c2c1,11,13,29*,13,-23,8
c1ccc(CNc2nc(NCCOc3ccccc3)c3sccc3n2)cc1,58*,21,-16,-21,54*,35*
O=C(CN1C(=O)C(=O)c2ccccc21)NCCc1ccccc1,2,2,-2,5,-5,0
O/N=C\c1cccn1-c1ccc(Br)cc1,0,-8,15,0,-4,21
CCCCCCN1Cc2ccccc2C1,0,-8,-7,-2,2,7
CCCS(=O)(=O)NC(=O)C1(C)CCCN(C(=O)c2ccc3ccccc3c2)C1 (stereo unspecified),1,1,17*,3,-6,-3
CCCCNC(=O)c1sc(=S)n2c1[nH]c(=O)c1ccc(C(=O)NCCc3ccc(OC)c(OC)c3)cc12,0,2,15,25*,4,-27
COc1cccc(CNc2ccc([N+](=O)[O-])c(NCC(=O)O)n2)c1,0,-3,-6,-1,1,0
Cc1cc(Br)ccc1NC(=O)CNC(=O)CN1C(=O)NC2(CCCCCC2)C1=O,2,1,-1,-3,-1,7
O=C(c1ccc2c(=O)n(C3CCCC3)c(=S)[nH]c2c1)N1CCc2ccccc21,0,0,-9,-6,9,5
O=C(NCc1ccccc1Br)C1CCCO1 (stereo unspecified),1,-4,-6,-6,4,8
c1ccc(-c2cn(-c3ccccc3)c3[n+]2CCS3)cc1,0,-5,-16,-5,18,8
CC(C)C[C@@H](CO)N(Cc1ccccc1)S(=O)(=O)N(Cc1ccccc1)[C@H](CO)CC(C)C,20,2,-8,-20,39*,9
CC(C)CC1=NN2C(=N)/C(=C\c3coc4ccccc4c3=O)C(=O)N=C2S1,63*,158*,-23,-25,9,48*
